Measured values as given in BindingDB's records for doi:10.1021/jm00108a037 (Katholieke Universiteit Leuven, 1991).

Columns and labels:
[1] = biological target: T1, Acyl-protein thioesterase 1 (Rattus norvegicus, UniProt P70470); test: ChEBML_100186
Source text: in vitro inhibitory activity against Lysosomal phospholipase A1 consisting of negatively charged liposomes and lysosomal extracts. p<0.05

[2] = biological target: T1, Acyl-protein thioesterase 1; test: in vitro inhibitory activity against Lysosomal phospholipase A1 consisting of negatively charged liposomes and lysosomal extracts.
Method in brief: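 Lysosomal phospholipase activity measured on labeled phosphatidylcholine incorporated into negatively charged liposomes, read as release of labeled lysophosphatidylcholine.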

T1 sequence (P70470 whole entry): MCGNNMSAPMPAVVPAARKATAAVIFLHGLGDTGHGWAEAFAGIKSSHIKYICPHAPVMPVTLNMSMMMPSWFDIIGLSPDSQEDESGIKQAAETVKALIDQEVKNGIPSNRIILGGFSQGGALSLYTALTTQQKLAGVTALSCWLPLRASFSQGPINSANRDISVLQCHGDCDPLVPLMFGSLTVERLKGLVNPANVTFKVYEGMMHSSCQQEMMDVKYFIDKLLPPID

## NCC1OC(OC2C(N)CC(N)(CO)C(OC3OC(CO)C(O)C(N)C3O)C2O)C(N)C(O)C1O (centres undefined)
[1]
  IC50: 79 µM

## CC(=O)NCC1OC(OC2C(O)C(OC3OC(CN)C(O)C(O)C3N)C(N)CC2(N)CO)C(O)C(N)C1O (centres undefined)
[2]
  IC50: 119 µM

## NCC1OC(OC2C(N)CC(N)(CO)C(OC3OC(CCl)C(O)C(N)C3O)C2O)C(N)C(O)C1O (centres undefined)
[2]
  IC50: 105 µM

## [N-]=[N+]=NCC1OC(OC2C(O)C(OC3OC(CN)C(O)C(O)C3N)C(N)CC2(N)CO)C(O)C(N)C1O (centres undefined)
[1]
  IC50: 95 µM
